# Reference: ChEMBL document CHEMBL1125797, “Synthesis, characterization and myocardial uptake of cationic bis(arene)technetium(I) complexes” (J Med Chem, 1991)
# Legend:
# Rattus norvegicus [1] = organism: Rattus norvegicus; experiment: The compound was tested for the plasma binding in rat; assay type: ADME, organism-based
# [2] = The compound was tested for the plasma binding in human; assay type: ADME, cell-free
# Outline: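 Fresh heparinized human plasma (1.0 mL, obtained daily) was spiked with 0.02 mL test solution and incubated about 15 min. Duplicate samples went through saline-equilibrated Sephadex G-25 desalting columns by centrifugation. Eluate and gel were γ-counted for 1 min or to 1% σ error. % bound = net cpm eluate / net cpm (eluate + gel) × 100.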
# Rattus norvegicus [3] = experiment: Biodistribution of compound in rat blood after 5 min of administration; assay type: ADME, organism-based; conditions: in vivo
# Outline: (§1)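 Female Sprague-Dawley rats (150–200 g) received the 99mTc complex in normal saline (~12.5 μCi/mL) via a lateral tail vein at ~25 μCi/kg. They were killed by cervical dislocation 5 min after injection. Tissues were washed with saline, blotted, weighed and γ-counted, and the read-out was percent injected dose per g tissue.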
# Rattus norvegicus [4] = experiment: Biodistribution of compound in rat heart after 5 min of administration; assay type: ADME, organism-based; conditions: in vivo; outline: as §1
# Rattus norvegicus [5] = experiment: Biodistribution of compound in rat kidney after 5 min of administration; assay type: ADME, organism-based; conditions: in vivo; outline: as §1
# Rattus norvegicus [6] = experiment: Biodistribution of compound in rat liver after 5 min of administration; assay type: ADME, organism-based; conditions: in vivo; outline: as §1
# Rattus norvegicus [7] = experiment: Biodistribution of compound in rat lung after 5 min of administration; assay type: ADME, organism-based; conditions: in vivo
# Outline: (§2)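 Rats received the 99mTc complex in normal saline (~12.5 μCi/mL) by lateral tail vein injection at ~25 μCi/kg and were killed by cervical dislocation at the stated time. Tissues were washed with saline, blotted, weighed and γ-counted to give percent injected dose/g. Time-course values are averages of male and female rats.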
# [8] = Biodistribution of compound in rat muscle after 5 min of administration; assay type: ADME, organism-based, Muscle tissue; conditions: in vivo; outline: as §2
# Rattus norvegicus [9] = experiment: Biodistribution of compound in rat blood at 90 min after intravenous administration; assay type: ADME, organism-based; conditions: in vivo, 1.5 h
# Outline: (§3)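 Time course in Sprague-Dawley rats after lateral tail-vein injection of the 99mTc complex in normal saline (~12.5 μCi/mL) at ~25 μCi/kg. Tissues were sampled at the stated times, washed with saline, blotted, weighed and γ-counted to give percent injected dose per g. Values are averages of male and female rats.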
# Rattus norvegicus [10] = experiment: Biodistribution of compound in rat urine at 1440 min after intravenous administration; assay type: ADME, organism-based; conditions: in vivo, 24 h; outline: as §2
# Rattus norvegicus [11] = experiment: Biodistribution of compound in rat urine at 360 min after intravenous administration; assay type: ADME, organism-based; conditions: in vivo, 6 h; outline: as §2
# Rattus norvegicus [12] = experiment: Biodistribution of compound in rat blood at 1440 min after intravenous administration; assay type: ADME, organism-based; conditions: in vivo, 24 h; outline: as §3
# Rattus norvegicus [13] = experiment: Biodistribution of compound in rat blood at 180 min after intravenous administration; assay type: ADME, organism-based; conditions: in vivo, 3 h; outline: as §3
# Rattus norvegicus [14] = experiment: Biodistribution of compound in rat blood at 360 min after intravenous administration; assay type: ADME, organism-based; conditions: in vivo, 6 h; outline: as §3
# Rattus norvegicus [15] = experiment: Biodistribution of compound in rat blood at 5 min after intravenous administration; assay type: ADME, organism-based; conditions: in vivo; outline: as §3
# Rattus norvegicus [16] = experiment: Biodistribution of compound in rat gonads at 1440 min after intravenous administration; assay type: ADME, organism-based, Gonad; conditions: in vivo, 24 h; outline: as §3
# Rattus norvegicus [17] = experiment: Biodistribution of compound in rat gonads at 180 min after intravenous administration; assay type: ADME, organism-based, Gonad; conditions: in vivo, 3 h; outline: as §3
# Rattus norvegicus [18] = experiment: Biodistribution of compound in rat gonads at 360 min after intravenous administration; assay type: ADME, organism-based, Gonad; conditions: in vivo, 6 h; outline: as §3
# Rattus norvegicus [19] = experiment: Biodistribution of compound in rat gonads at 45 min after intravenous administration; assay type: ADME, organism-based, Gonad; conditions: in vivo, 0.75 h; outline: as §3
# Rattus norvegicus [20] = experiment: Biodistribution of compound in rat gonads at 5 min after intravenous administration; assay type: ADME, organism-based, Gonad; conditions: in vivo; outline: as §3
# Rattus norvegicus [21] = experiment: Biodistribution of compound in rat gonads at 90 min after intravenous administration; assay type: ADME, organism-based, Gonad; conditions: in vivo, 1.5 h; outline: as §3
# Rattus norvegicus [22] = experiment: Biodistribution of compound in rat heart at 1440 min after intravenous administration; assay type: ADME, organism-based; conditions: in vivo, 24 h; outline: as §3
# Rattus norvegicus [23] = experiment: Biodistribution of compound in rat heart at 180 min after intravenous administration; assay type: ADME, organism-based; conditions: in vivo, 3 h; outline: as §3
# Rattus norvegicus [24] = experiment: Biodistribution of compound in rat heart at 360 min after intravenous administration; assay type: ADME, organism-based; conditions: in vivo, 6 h; outline: as §3
# Rattus norvegicus [25] = experiment: Biodistribution of compound in rat heart at 45 min after intravenous administration; assay type: ADME, organism-based; conditions: in vivo, 0.75 h; outline: as §3
# Rattus norvegicus [26] = experiment: Biodistribution of compound in rat heart at 5 min after intravenous administration; assay type: ADME, organism-based; conditions: in vivo; outline: as §3
# Rattus norvegicus [27] = experiment: Biodistribution of compound in rat heart at 90 min after intravenous administration; assay type: ADME, organism-based; conditions: in vivo, 1.5 h; outline: as §3
# Rattus norvegicus [28] = experiment: Biodistribution of compound in rat kidney at 1440 min after intravenous administration; assay type: ADME, organism-based; conditions: in vivo, 24 h; outline: as §3
# Rattus norvegicus [29] = experiment: Biodistribution of compound in rat kidney at 180 min after intravenous administration; assay type: ADME, organism-based; conditions: in vivo, 3 h; outline: as §3
# Rattus norvegicus [30] = experiment: Biodistribution of compound in rat kidney at 360 min after intravenous administration; assay type: ADME, organism-based; conditions: in vivo, 6 h; outline: as §3
# Rattus norvegicus [31] = experiment: Biodistribution of compound in rat kidney at 45 min after intravenous administration; assay type: ADME, organism-based; conditions: in vivo, 0.75 h; outline: as §3
# Rattus norvegicus [32] = experiment: Biodistribution of compound in rat kidney at 5 min after intravenous administration; assay type: ADME, organism-based; conditions: in vivo; outline: as §3
# Rattus norvegicus [33] = experiment: Biodistribution of compound in rat kidney at 90 min after intravenous administration; assay type: ADME, organism-based; conditions: in vivo, 1.5 h; outline: as §3
# Rattus norvegicus [34] = experiment: Biodistribution of compound in rat liver at 1440 min after intravenous administration; assay type: ADME, organism-based; conditions: in vivo, 24 h; outline: as §3
# Rattus norvegicus [35] = experiment: Biodistribution of compound in rat liver at 180 min after intravenous administration; assay type: ADME, organism-based; conditions: in vivo, 3 h; outline: as §3
# Rattus norvegicus [36] = experiment: Biodistribution of compound in rat liver at 360 min after intravenous administration; assay type: ADME, organism-based; conditions: in vivo, 6 h; outline: as §2
substance,measurement,setting,value
"Bis(1,3,5-trimethylbenzene)technetium",Plasma binding,Rattus norvegicus [1],11%
same,Plasma binding,[2],21%
same,Dose/g,Rattus norvegicus [3],0.096%
same,Dose/g,Rattus norvegicus [4],1.9%
same,Dose/g,Rattus norvegicus [5],7.9%
same,Dose/g,Rattus norvegicus [6],0.98%
same,Dose/g,Rattus norvegicus [7],0.82%
same,Dose/g,[8],0.35%
same,Dose/ml,Rattus norvegicus [9],1.02 % dose
same,Dose/ml,Rattus norvegicus [10],26 % dose
same,Dose/ml,Rattus norvegicus [11],16 % dose
same,Dose/ml,Rattus norvegicus [12],0.13 % dose
same,Dose/ml,Rattus norvegicus [13],0.67 % dose
same,Dose/ml,Rattus norvegicus [14],0.52 % dose
same,Dose/ml,Rattus norvegicus [15],2.67 % dose
same,Dose/g,Rattus norvegicus [16],0.018 % dose
same,Dose/g,Rattus norvegicus [17],0.055 % dose
same,Dose/g,Rattus norvegicus [18],0.05 % dose
same,Dose/g,Rattus norvegicus [19],0.86 % dose
same,Dose/g,Rattus norvegicus [20],0.1 % dose
same,Dose/g,Rattus norvegicus [21],0.067 % dose
same,Dose/g,Rattus norvegicus [22],0.77 % dose
same,Dose/g,Rattus norvegicus [23],1 % dose
same,Dose/g,Rattus norvegicus [24],1.14 % dose
same,Dose/g,Rattus norvegicus [25],1.2 % dose
same,Dose/g,Rattus norvegicus [26],1.37 % dose
same,Dose/g,Rattus norvegicus [27],1.17 % dose
same,Dose/g,Rattus norvegicus [28],0.4 % dose
same,Dose/g,Rattus norvegicus [29],1.9 % dose
same,Dose/g,Rattus norvegicus [30],0.9 % dose
same,Dose/g,Rattus norvegicus [31],5.8 % dose
same,Dose/g,Rattus norvegicus [32],13.6 % dose
same,Dose/g,Rattus norvegicus [33],2 % dose/organ
same,Dose/g,Rattus norvegicus [34],0.3 % dose/organ
same,Dose/g,Rattus norvegicus [35],1.9 % dose/organ
same,Dose/g,Rattus norvegicus [36],0.8 % dose/organ
